Experimental findings from ChEMBL document CHEMBL4118192, “BET bromodomain ligands: Probing the WPF shelf to improve BRD4 bromodomain affinity and metabolic stability” (Bioorg Med Chem, 2018) are described below.

The subject of one test is HCC 2998. In words: Growth inhibition of human HCC2998 cells after 48 hrs by sulforhodamine B assay. The format is functional. The note with it: HCC 2998, 48 h. The method in brief: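 NCI-60 panel screen. Cells were exposed for 48 h at five concentrations between 10 nM and 100 μM. Cellular protein was read by sulforhodamine B staining, and GI50 and total growth inhibition (TGI) concentrations were derived.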
A general note: The SRB assay estimates cell density from bound dye.

In test [1] the target is Bromodomain-containing protein 4 (Homo sapiens, UniProt O60885). In words: Inhibition of human partial length BRD4 bromodomain 2 (K333 to E460 residues) expressed in bacterial expression system assessed as residual activity at 1 uM by BROMOscan assay relative to control.

By GI50 is commonly meant the concentration giving 50% growth inhibition. A low value points to greater sensitivity of the cells.

`Cc1noc(C)c1-c1cc(O)cc(C(O)c2ccccc2)c1` (configuration not stated) yielded a GI50 with HCC 2998 of 8.55 µM. Also, the Activity in test [1] was found to be 0.2%.
